Experimental data as given in ChEMBL document CHEMBL3120102, “Structure-based design, synthesis and biological evaluation of novel anthra[1,2-d]imidazole-6,11-dione homologues as potential antitumor agents” (2013).

Legend:
T47D = test: Cytotoxicity against human T47D cells assessed as cell growth at 10 uM after 48 hrs by SRB assay; format: functional; conditions: read-out: Activity
Method in brief: (§1)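 First stage of the NCI 60 human tumour cell line screen, with each compound tested at a single dose of 10. Cellular protein measured by sulforhodamine B colorimetry after 48 h drug exposure. Growth is calculated against a time-zero cell control and against plates not exposed to drug.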

BT-549 = test: Cytotoxicity against human BT549 cells assessed as cell growth at 10 uM after 48 hrs by SRB assay; format: functional; conditions: BT-549, 48 h, read-out: Activity
Method in brief: (§2)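 NCI 60-cell-line screen, first stage: compound at a single dose of […] (unit as printed) for 48 h. Cellular protein was measured by sulforhodamine B colorimetry. Growth was determined using a time-zero cell control and plates not exposed to drug.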

MDA-MB-231 = test: Cytotoxicity against human MDA-MB-231 cells assessed as cell growth at 10 uM after 48 hrs by SRB assay; format: functional; conditions: MDA-MB-231, 48 h, read-out: Activity
Method in brief: (§3)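 First stage of the NCI 60 human tumour cell line screen: a single dose is tested against every line. Cell growth is read as cellular protein by sulforhodamine B colorimetry after 48 h of drug exposure, with reference to a time-zero control and to untreated plates.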

RXF 393 = test: Cytotoxicity against human RXF393 cells assessed as cell growth at 10 uM after 48 hrs by SRB assay; format: functional; conditions: RXF 393, 48 h, read-out: Activity; method in brief: as §3
ACHN = test: Cytotoxicity against human ACHN cells assessed as cell growth at 10 uM after 48 hrs by SRB assay; format: functional; conditions: read-out: Activity
SK-OV-3 = test: Cytotoxicity against human SKOV3 cells assessed as cell growth at 10 uM after 48 hrs by SRB assay; format: functional; conditions: SK-OV-3, 48 h, read-out: Activity; method in brief: as §3
SK-MEL-5 = test: Cytotoxicity against human SK-MEL-5 cells assessed as cell growth at 10 uM after 48 hrs by SRB assay; format: functional; conditions: SK-MEL-5, 48 h, read-out: Activity; method in brief: as §3
SK-MEL-28 = test: Cytotoxicity against human SK-MEL-28 cells assessed as cell growth at 10 uM after 48 hrs by SRB assay; format: functional; conditions: SK-MEL-28, 48 h, read-out: Activity; method in brief: as §3
MDA-MB-435 = test: Cytotoxicity against human MDA-MB-435 cells assessed as cell growth at 10 uM after 48 hrs by SRB assay; format: functional; conditions: MDA-MB-435, 48 h, read-out: Activity; method in brief: as §3
Malme-3M = test: Cytotoxicity against human MALME-3M cells assessed as cell growth at 10 uM after 48 hrs by SRB assay; format: functional; conditions: read-out: Activity
M14 = test: Cytotoxicity against human M14 cells assessed as cell growth at 10 uM after 48 hrs by SRB assay; format: functional; conditions: M14, 48 h, read-out: Activity; method in brief: as §2
LOX IMVI = test: Cytotoxicity against human LOXIMVI cells assessed as cell growth at 10 uM after 48 hrs by SRB assay; format: functional; conditions: read-out: Activity; method in brief: as §2
SNB-75 = test: Cytotoxicity against human SNB75 cells assessed as cell growth at 10 uM after 48 hrs by SRB assay; format: functional; conditions: SNB-75, 48 h, read-out: Activity; method in brief: as §1
U-251 = test: Cytotoxicity against human U251 cells assessed as cell growth at 10 uM after 48 hrs by SRB assay; format: functional; conditions: U-251, 48 h, read-out: Activity; method in brief: as §1
SNB-19 = test: Cytotoxicity against human SNB19 cells assessed as cell growth at 10 uM after 48 hrs by SRB assay; format: functional; conditions: SNB-19, 48 h, read-out: Activity; method in brief: as §1
SF-539 = test: Cytotoxicity against human SF539 cells assessed as cell growth at 10 uM after 48 hrs by SRB assay; format: functional; conditions: SF-539, 48 h, read-out: Activity; method in brief: as §3
SW-620 = test: Cytotoxicity against human SW620 cells assessed as cell growth at 10 uM after 48 hrs by SRB assay; format: functional; conditions: SW-620, 48 h, read-out: Activity; method in brief: as §1
KM12 = test: Cytotoxicity against human KM12 cells assessed as cell growth at 10 uM after 48 hrs by SRB assay; format: functional; conditions: KM12, 48 h, read-out: Activity
HCT-15 = test: Cytotoxicity against human HCT15 cells assessed as cell growth at 10 uM after 48 hrs by SRB assay; format: functional; conditions: HCT-15, 48 h, read-out: Activity
HCC 2998 = test: Cytotoxicity against human HCC2998 cells assessed as cell growth at 10 uM after 48 hrs by SRB assay; format: functional; conditions: HCC 2998, 48 h, read-out: Activity
COLO 205 = test: Cytotoxicity against human COLO205 cells assessed as cell growth at 10 uM after 48 hrs by SRB assay; format: functional; conditions: COLO 205, 48 h, read-out: Activity
NCI-H460 = test: Cytotoxicity against human NCI-H460 cells assessed as cell growth at 10 uM after 48 hrs by SRB assay; format: functional; conditions: NCI-H460, 48 h, read-out: Activity; method in brief: as §3
NCI-H322M = test: Cytotoxicity against human NCI-H322M cells assessed as cell growth at 10 uM after 48 hrs by SRB assay; format: functional; conditions: read-out: Activity; method in brief: as §3
NCI-H226 = test: Cytotoxicity against human NCI-H226 cells assessed as cell growth at 10 uM after 48 hrs by SRB assay; format: functional; conditions: NCI-H226, 48 h, read-out: Activity; method in brief: as §3
HOP-92 = test: Cytotoxicity against human HOP92 cells assessed as cell growth at 10 uM after 48 hrs by SRB assay; format: functional; conditions: HOP-92, 48 h, read-out: Activity; method in brief: as §2
HOP-62 = test: Cytotoxicity against human HOP62 cells assessed as cell growth at 10 uM after 48 hrs by SRB assay; format: functional; conditions: HOP-62, 48 h, read-out: Activity; method in brief: as §2
A549 = test: Cytotoxicity against human A549 cells assessed as cell growth at 10 uM after 48 hrs by SRB assay; format: functional; conditions: A549, 48 h, read-out: Activity
SR = test: Cytotoxicity against human SR cells assessed as cell growth at 10 uM after 48 hrs by SRB assay; format: functional; conditions: read-out: Activity; method in brief: as §1
RPMI-8226 = test: Cytotoxicity against human RPMI8226 cells assessed as cell growth at 10 uM after 48 hrs by SRB assay; format: functional; conditions: RPMI-8226, 48 h, read-out: Activity; method in brief: as §3
HL-60(TB) = test: Cytotoxicity against human HL-60(TB) cells assessed as cell growth at 10 uM after 48 hrs by SRB assay; format: functional; conditions: HL-60, 48 h, read-out: Activity
Method in brief: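 NCI 60-cell panel first-stage screen at a single dose in the HL-60(TB) leukemia line. Cellular protein was measured by sulforhodamine B colorimetry after 48 h of drug exposure. Growth was referenced to a time-zero cell control and to plates not exposed to drug.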

[1] = target: Telomerase reverse transcriptase (Homo sapiens) (UniProt O14746); test: Inhibition of human tert transcriptional activity assessed as SEAP activity at 10 uM after 24 hrs by SEAP reporter assay; design: scale not given: the % may be the effect or the level left
Method in brief: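 Reporter assay for hTERT transcriptional activity using secreted alkaline phosphatase. About 2 × 10³ cells per well were grown for 24 h at 37 °C, then given fresh medium. Buffer was added to the medium: 2 M diethanolamine, 1 mM MgCl2 and 20 mM L-homoarginine. p-Nitrophenyl phosphate was added to 12 mM final. The rate of absorbance increase was read at 405 nm.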

Chain of Telomerase reverse transcriptase (Homo sapiens) (O14746 whole entry): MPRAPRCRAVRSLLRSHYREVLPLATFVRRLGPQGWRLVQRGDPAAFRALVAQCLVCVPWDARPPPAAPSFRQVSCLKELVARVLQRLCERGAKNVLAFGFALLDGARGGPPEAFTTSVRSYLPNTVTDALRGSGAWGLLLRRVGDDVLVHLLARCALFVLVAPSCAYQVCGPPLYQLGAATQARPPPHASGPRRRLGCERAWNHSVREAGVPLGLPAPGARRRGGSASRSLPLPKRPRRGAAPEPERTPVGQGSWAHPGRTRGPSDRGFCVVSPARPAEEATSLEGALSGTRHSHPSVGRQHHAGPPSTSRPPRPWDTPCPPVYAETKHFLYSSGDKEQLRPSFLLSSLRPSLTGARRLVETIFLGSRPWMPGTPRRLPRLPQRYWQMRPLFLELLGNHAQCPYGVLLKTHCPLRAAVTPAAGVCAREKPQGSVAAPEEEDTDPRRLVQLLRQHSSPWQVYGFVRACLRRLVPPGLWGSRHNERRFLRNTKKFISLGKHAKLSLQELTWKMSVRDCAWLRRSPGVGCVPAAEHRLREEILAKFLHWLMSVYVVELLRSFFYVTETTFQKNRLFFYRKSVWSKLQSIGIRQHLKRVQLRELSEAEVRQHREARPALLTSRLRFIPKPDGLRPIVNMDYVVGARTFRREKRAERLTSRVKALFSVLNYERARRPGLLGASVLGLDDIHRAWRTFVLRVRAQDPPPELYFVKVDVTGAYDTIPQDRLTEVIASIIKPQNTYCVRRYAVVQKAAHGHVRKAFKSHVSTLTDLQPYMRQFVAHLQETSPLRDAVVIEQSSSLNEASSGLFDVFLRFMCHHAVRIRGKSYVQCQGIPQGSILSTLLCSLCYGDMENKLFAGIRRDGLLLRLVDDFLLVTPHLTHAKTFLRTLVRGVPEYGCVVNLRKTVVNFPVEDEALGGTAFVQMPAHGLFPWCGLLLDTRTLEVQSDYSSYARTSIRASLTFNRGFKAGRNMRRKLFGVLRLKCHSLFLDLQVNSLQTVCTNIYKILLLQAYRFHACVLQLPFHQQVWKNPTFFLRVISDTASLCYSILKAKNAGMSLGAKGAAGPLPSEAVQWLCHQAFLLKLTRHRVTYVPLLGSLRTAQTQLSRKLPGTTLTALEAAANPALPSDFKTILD

Compound | growth at 10 µM (T47D) [%] | growth at 10 µM (BT-549) [%] | growth at 10 µM (MDA-MB-231) [%] | growth at 10 µM (RXF 393) [%] | growth at 10 µM (ACHN) [%] | growth at 10 µM (SK-OV-3) [%] | growth at 10 µM (SK-MEL-5) [%] | growth at 10 µM (SK-MEL-28) [%] | growth at 10 µM (MDA-MB-435) [%] | growth at 10 µM (Malme-3M) [%] | growth at 10 µM (M14) [%] | growth at 10 µM (LOX IMVI) [%] | growth at 10 µM (SNB-75) [%] | growth at 10 µM (U-251) [%] | growth at 10 µM (SNB-19) [%] | growth at 10 µM (SF-539) [%] | growth at 10 µM (SW-620) [%] | growth at 10 µM (KM12) [%] | growth at 10 µM (HCT-15) [%] | growth at 10 µM (HCC 2998) [%] | also measured
O=C1c2ccccc2C(=O)c2c1ccc1nc(SCCN3CCCC3)[nH]c21 | 83.1 | 78.6 | 63.5 | 22.3 | 34.6 | 55.6 | 78.5 | 100 | 66.5 | 112 | 70.9 | 11.9 | 81.8 | 69.1 | 60.5 | 62.2 | 22.8 | 19.6 | 40.4 | 71.5 | growth at 10 µM (COLO 205): 17.1%; growth at 10 µM (NCI-H460): 34.1%; growth at 10 µM (NCI-H322M): 73.2%; growth at 10 µM (NCI-H226): 88.1%; growth at 10 µM (HOP-92): 35.2%; growth at 10 µM (HOP-62): 73.7%; growth at 10 µM (A549): 35.5%; growth at 10 µM (SR): 20.2%; growth at 10 µM (RPMI-8226): -60.2%; growth at 10 µM (HL-60(TB)): 37.4%; Activity [1]: 98%
CN(C)CCCSc1nc2ccc3c(c2[nH]1)C(=O)c1ccccc1C3=O | 45.8 | 75.8 | 56.2 | 38.4 | 24.3 | 32.4 | 62.5 | 102 | 72.2 | 88.2 | 77.3 | 28.6 | 50.5 | 74.1 | 79.7 | 57.5 | 26.4 | 20.4 | 36.3 | 72.7 | growth at 10 µM (COLO 205): 62%; growth at 10 µM (NCI-H460): 23.2%; growth at 10 µM (NCI-H322M): 70.8%; growth at 10 µM (NCI-H226): 74.1%; growth at 10 µM (HOP-92): 16%; growth at 10 µM (HOP-62): 52%; growth at 10 µM (A549): 51.6%; growth at 10 µM (SR): 3.09%; growth at 10 µM (RPMI-8226): -13.7%; growth at 10 µM (HL-60(TB)): 12.7%; Activity [1]: 86%
CCSc1nc2ccc3c(c2[nH]1)C(=O)c1ccccc1C3=O | 30.8 | 55.8 | 84.8 | 99.9 | 37.6 | 24.7 | 63.9 | 97.7 | 68.4 | 63.3 | 67.1 | 36.7 | 73.3 | 65 | 87.9 | 58.6 | 84.5 | 68.3 | 32.3 | 89.4 | growth at 10 µM (COLO 205): 71.8%; growth at 10 µM (NCI-H460): 38.8%; growth at 10 µM (NCI-H322M): 33.4%; growth at 10 µM (NCI-H226): 62.1%; growth at 10 µM (HOP-92): 75.3%; growth at 10 µM (HOP-62): 95.6%; growth at 10 µM (A549): 101%; growth at 10 µM (SR): 129%; growth at 10 µM (RPMI-8226): 28.5%; growth at 10 µM (HL-60(TB)): 62.6%; Activity [1]: 90%
